# Assay results reported in ChEMBL document CHEMBL1123308 (J Med Chem, 1986).
# Activity calls are given as the source filed them. The calls are words filed in the database; no cut-off is given here.
# Experiments:
# L1210 [1] = test: Compound was evaluated for drug concentration for 50% inhibition of actively growing L1210 cells in culture for the inhibition of incorporation of [3H]thymidine in the DNA(isomeric ratio A/B/C = 7:0:92); assay type: functional; settings: Mus musculus, read-out: ED50 (the source's name)
# In short: (§1)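 Actively growing L1210 cells in culture. Drug was dissolved in Me2SO and diluted to 1% Me2SO final. The read-out is [3H]thymidine incorporation into DNA or [3H]uridine incorporation into RNA. ED50 is the drug concentration giving 50% inhibition of incorporation.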
# [2] = Partition coefficient was determined in octanol-phosphate at pH 7.4; assay type: physicochemical; settings: octanol/phosphate buffer
# In short: (§2)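 Octanol/buffer partitioning used phosphate buffer at pH 7.4, 6.5 or 6.0 and citrate buffer at pH 4.0. Phases were separated by centrifugation at 2000 rpm for 5 min. Concentration in one phase was read by UV absorbance at 235.5 nm in 1-cm cells, and the other phase was obtained by difference. Determinations were in duplicate at 2 or 3 octanol-buffer ratios (1:10 to 1:50). Log P = log(organic/aqueous concentration).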
# L1210 [3] = test: Compound was evaluated for drug concentration for 50% inhibition of actively growing L1210 cells in culture for the inhibition of incorporation of [3H]uridine in the RNA(isomeric ratio A/B/C = 7:0:92); assay type: functional; settings: Mus musculus, read-out: ED50 (the source's name); in short: as §1
# [4] = Partition coefficient was determined in octanol-citrate at pH 4.0; settings: octanol/citrate buffer
# L1210 [5] = test: Compound was evaluated for drug concentration for 50% inhibition of actively growing L1210 cells in culture for the inhibition of incorporation of [3H]uridine in the RNA(isomeric ratio A/B/C = 2:91:7); assay type: functional; settings: Mus musculus, read-out: ED50 (the source's name); in short: as §1
# Nucleic Acid = test: Stabilization of helical DNA toward thermal denaturation (delta Tm) was determined (isomeric ratio A/B/C = 2:91:7); assay type: nucleic-acid assay
# In short: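 Thermal denaturation of calf thymus DNA (5.2 × 10^-5 M P) with drug at 5.2 × 10^-6 M. Buffer was 0.01 M phosphate pH 7 with 10^-5 M EDTA and 5% Me2SO. ΔTm = Tm of the DNA-drug complex minus Tm of DNA alone. Values ≤1 are taken as insignificant binding.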
# [6] = Partition coefficient was determined in octanol-phosphate at pH 6.5; assay type: physicochemical; settings: octanol/phosphate buffer; in short: as §2
# Mus musculus [7] = test: Compound was evaluated for antitumor efficacy at optimum dose in mice against P388 leukemic cells at 1.25 mg/Kg day 1 (intraperitoneal); assay type: functional
# In short: (§3)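 Mouse survival screens were run by NCI protocols, with intraperitoneal dosing on the schedule given. Efficacy is % T/C, the average survival time of treated mice divided by that of control mice, at the optimal dose.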
# Mus musculus [8] = test: Compound was evaluated for antitumor efficacy at optimum dose in mice against P388 leukemic cells at 2 mg/kg q4d 5,9,13 days (intraperitoneal); assay type: functional; in short: as §3
# L1210 [9] = test: Compound was evaluated for drug concentration for 50% inhibition of actively growing L1210 cells in culture for the inhibition of incorporation of [3H]thymidine in the DNA(isomeric ratio A/B/C = 28:69:0); assay type: functional; settings: Mus musculus, read-out: ED50 (the source's name); in short: as §1
# [10] = Partition coefficient was determined in octanol-phosphate at pH 6.0; assay type: physicochemical; settings: octanol/phosphate buffer; in short: as §2
# [11] = Stabilization of helical DNA toward thermal denaturation (delta Tm) was determined (isomeric ratio A/B/C = 28:69:0); assay type: ADME
# Mus musculus [12] = test: Compound was evaluated for antitumor efficacy at optimum dose in mice aagainst B16 melanoma cells at 0.0625 mg/Kg day 1 (intraperitoneal); assay type: functional; settings: in the assay text read “0.625 mg/Kg” for “0.0625 mg/Kg”; in short: as §3
# L1210 [13] = test: Compound was evaluated for drug concentration for 50% inhibition of actively growing L1210 cells in culture for the inhibition of incorporation of [3H]thymidine in the DNA(isomeric ratio A/B/C = 2:91:7); assay type: functional; settings: Mus musculus, read-out: ED50 (the source's name); in short: as §1
# Mus musculus [14] = test: Compound was evaluated for antitumor efficacy at optimum dose in mice against B16 melanoma cells at 2.5 mg/kg on q4d 1,5,9 days (intravenous)
# L1210 [15] = test: Compound was evaluated for drug concentration for 50% inhibition of actively growing L1210 cells in culture for the inhibition of incorporation of [3H]uridine in the RNA(isomeric ratio A/B/C = 28:69:0); assay type: functional; settings: Mus musculus, read-out: ED50 (the source's name); in short: as §1
# [16] = Stabilization of helical DNA toward thermal denaturation (delta Tm) was determined (isomeric ratio A/B/C = 7:0:92); assay type: ADME
# L1210 [17] = test: Compound was evaluated for drug concentration for 50% inhibition of actively growing L1210 cells in culture for the inhibition of incorporation of [3H]uridine in the RNAisomeric ratio A/B = 4:91); assay type: functional; settings: Mus musculus, read-out: ED50 (the source's name); in short: as §1
# L1210 [18] = test: Compound was evaluated for drug concentration for 50% inhibition of actively growing L1210 cells in culture for the inhibition of incorporation of [3H]uridine in the RNA(isomeric ratio A/B = 76:12); assay type: functional; settings: Mus musculus, read-out: ED50 (the source's name); in short: as §1
# [19] = Stabilization of helical DNA toward thermal denaturation (delta Tm) was determined (isomeric ratio A/B = 76:12); assay type: ADME
# L1210 [20] = test: Compound was evaluated for drug concentration for 50% inhibition of actively growing L1210 cells in culture for the inhibition of incorporation of [3H]thymidine in the DNA(isomeric ratio A/B = 76:12); assay type: functional; settings: Mus musculus, read-out: ED50 (the source's name); in short: as §1
# L1210 [21] = test: Compound was evaluated for drug concentration for 50% inhibition of actively growing L1210 cells in culture for the inhibition of incorporation of [3H]thymidine in the DNA(isomeric ratio A/B = 4:91); assay type: functional; settings: Mus musculus, read-out: ED50 (the source's name); in short: as §1
# [22] = Stabilization of helical DNA toward thermal denaturation (delta Tm) was determined (isomeric ratio A/B = 4:91); assay type: ADME
# [23] = Stabilization of helical DNA toward thermal denaturation (delta Tm) was determined; assay type: ADME
# In short: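 Calf thymus DNA thermal denaturation. Drug at 5.2 × 10^-6 M and DNA (P) at 5.2 × 10^-5 M in 0.01 M phosphate buffer, pH 7, with 10^-5 M EDTA and 5% Me2SO. ΔTm = Tm of DNA-drug complex minus Tm of DNA alone. Values ≤1 are taken as insignificant binding.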
# L1210 [24] = test: Compound was evaluated for drug concentration for 50% inhibition of actively growing L1210 cells in culture for the inhibition of incorporation of [3H]uridine in the RNA; assay type: functional; settings: Mus musculus, read-out: ED50 (the source's name)
# In short: (§4)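 Actively growing L1210 leukemia cells in culture; incorporation of [3H]thymidine into DNA or [3H]uridine into RNA measured. ED50 is the drug concentration giving 50% inhibition of incorporation. Drugs dissolved in Me2SO first, then diluted to 1% Me2SO final.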
# Mus musculus [25] = test: Compound was evaluated for antitumor efficacy at optimum dose in mice against B16 melanoma cells at 0.0063 mg/Kg dose on day 1 (intraperitoneal); assay type: functional
# L1210 [26] = test: Compound was evaluated for drug concentration for 50% inhibition of actively growing L1210 cells in culture for the inhibition of incorporation of [3H]thymidine in the DNA; assay type: functional; settings: Mus musculus, read-out: ED50 (the source's name); in short: as §4
# Mus musculus [27] = test: Compound was evaluated for antitumor efficacy at optimum dose in mice against B16 melanoma cells at q4d 5,9,13 days (intraperitoneal); Inactive; assay type: functional, organism-based
# Mus musculus [28] = test: Compound was evaluated for antitumor efficacy at optimum dose in mice against P388 leukemic cells at 7.5 mg/Kg day 1 (intraperitoneal); assay type: functional; in short: as §3
# Mus musculus [29] = test: Compound was evaluated for antitumor efficacy at optimum dose in mice against B16 melanoma cells at 10 mg/Kg on q4d 1,5,9 days (intravenous)
# Mus musculus [30] = test: Compound was evaluated for antitumor efficacy at optimum dose in mice against P388 leukemic cells at 8 mg/Kg on q4d 5,9,13 days (intraperitoneal); assay type: functional; in short: as §3
# Mus musculus [31] = test: Compound was evaluated for antitumor efficacy at optimum dose in mice aagainst B16 melanoma cells at 7.5 mg/Kgon day 1 (intraperitoneal); assay type: functional; in short: as §3
smiles,measurement,setting,value
COc1cccc2c1C(=O)c1c(O)c3c(c(O)c1C2=O)C[C@@](O)(C(=O)CO)C[C@@H]3OC1CC2C(OC3COCC(C#N)N32)C(C)O1 (some centres undefined),EC50,L1210 [1],25 µM
same,logD,[2],2.41
same,EC50,L1210 [3],2000 nM
same,logD,[4],2.24
same,EC50,L1210 [5],790 nM
same,ΔTm,Nucleic Acid,12.2
same,logD,[6],2.29
same,T/C,Mus musculus [7],150%
same,T/C,Mus musculus [8],135%
same,EC50,L1210 [9],550 nM
same,logD,[10],2.4
same,Delta Tm,[11],12.8
same,T/C,Mus musculus [12],>=153%
same,EC50,L1210 [13],1400 nM
same,T/C,Mus musculus [14],141%
same,EC50,L1210 [15],220 nM
same,Delta Tm,[16],2.6
COc1cccc2c1C(=O)c1c(O)c3c(c(O)c1C2=O)C[C@@](O)(C(=O)CO)C[C@@H]3OC1CC(N2CCOCC2)C(O)C(C)O1 (some centres undefined),logD,[2],1.73
same,logD,[4],-1.1
same,logD,[6],1.42
same,logD,[10],0.96
COc1cccc2c1C(=O)c1c(O)c3c(c(O)c1C2=O)C[C@@](O)(C(C)=O)C[C@@H]3OC1CC2C(OC3COCC(C#N)N32)C(C)O1 (some centres undefined),EC50,L1210 [17],840 nM
same,EC50,L1210 [18],220 nM
same,Delta Tm,[19],5
same,EC50,L1210 [20],420 nM
same,EC50,L1210 [21],1950 nM
same,Delta Tm,[22],8.3
COc1cccc2c1C(=O)c1c(O)c3c(c(O)c1C2=O)C[C@@](O)(C(=O)CO)C[C@@H]3OC1CC(N2CCOCC2C#N)C(O)C(C)O1 (some centres undefined),Delta Tm,[23],8.7
same,EC50,L1210 [24],0.53 nM
same,T/C,Mus musculus [25],>=138%
same,EC50,L1210 [26],3 nM
same,T/C,Mus musculus [27],inactive
COc1cccc2c1C(=O)c1c(O)c3c(c(O)c1C2=O)C[C@@](O)(C(=O)CO)C[C@@H]3O[C@H]1C[C@H](N)[C@H](O)[C@H](C)O1 [DOXORUBICIN],Delta Tm,[23],12.8
same,T/C,Mus musculus [28],252%
same,EC50,L1210 [24],580 nM
same,EC50,L1210 [26],1600 nM
same,T/C,Mus musculus [29],206%
same,T/C,Mus musculus [30],160%
same,T/C,Mus musculus [31],192%
